Shown are actives, neighbours in structure and some others; about 3.7% of the full set was active somewhere.
OX1R antag-1: OX1R (human) antagonism; O43613; AID 485270; OX1R-expressing cells, FRET antagonist read-out; 1.8% of 330,000 active; inhibition, % at 6.6 µM; in the data active = inhibition mostly above about 38%, no sharp cut-off; inactive = mostly below about 40%;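 note: 0% = agonist challenge alone and 100% = reference antagonist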
EP2 mod: EP2 receptor (human) modulation; 0.83% of 260,000 active; EP2-expressing cells, cAMP HTRF FRET, PGE2 co-stimulation; P43116; AID 940; induction, % at 25 µM;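 active = compounds whose cAMP rise, as percent of the full-agonist control response, exceeds 60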;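 note: rat C6 glioma line stably carrying human EP2 under a CMV promoter; the protocol text gives 20 µM as final concentration; 100% = response of wells given 1 µM PGE2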
Target sequence (P43116 whole entry, looked up): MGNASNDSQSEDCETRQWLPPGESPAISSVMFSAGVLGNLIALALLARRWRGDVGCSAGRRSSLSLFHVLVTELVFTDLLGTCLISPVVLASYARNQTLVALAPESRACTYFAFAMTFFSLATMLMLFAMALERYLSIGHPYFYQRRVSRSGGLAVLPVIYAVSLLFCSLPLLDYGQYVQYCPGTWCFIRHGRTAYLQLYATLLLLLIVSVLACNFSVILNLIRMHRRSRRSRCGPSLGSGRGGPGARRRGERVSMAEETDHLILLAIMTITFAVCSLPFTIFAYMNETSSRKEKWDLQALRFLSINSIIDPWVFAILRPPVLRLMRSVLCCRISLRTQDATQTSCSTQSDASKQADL
OX1R antag-2: human HCRTR1 antagonism. inhibition, % at 5 µM. 0.43% of 330,000 active. CHO/OX1R cells, Fluo-8 calcium fluorescence, orexin A;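 active = inhibition above its plate's threshold, mean inhibition of all tested compounds on the plate plus 3 SD, cut at about 37% in these data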;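 note: 0% = orexin A challenge wells and 100% = SB-334867-A antagonist wells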
EP2 antag: blocks the human prostaglandin E2 receptor EP2. P43116. C6 glioma cells expressing human EP2, cAMP TR-FRET; cells stimulated with saturating PGE2. inhibition, % at 25 µM. 0.52% of 260,000 active;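 active = percent inhibition above 40 after rounding to a whole number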;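 note: rat C6 glioma host cells with rolipram phosphodiesterase inhibitor present; the protocol text gives 20 µM as final concentration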
GPR7 antagonist: blocks human GPR7 receptor signaling; inhibition, % at 4.4 µM; P48145; 1.1% of 290,000 active; GPR7-expressing cells, fluorescence antagonist assay; AID 1861; in the data active = inhibition above about 16%, passing the limit was not always enough;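 note: cells stimulated with the agonist NPW; 0% = agonist with vehicle and 100% = vehicle without agonist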
CHO parental Ca: counter-screen: ATP calcium response change in parental CHO cells; 0.63% of 330,000 active; AID 463079; parental CHO-K1, ATP-induced calcium, Fluo-8 fluorescence; inhibition, % at 5.6 µM;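 active = inhibition above that plate's mean sample inhibition plus 3 SD, cut at about 26% in these data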;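 note: 0% = ATP-challenged DMSO wells and 100% = DMSO wells without ATP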
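Assay system: untransfected parental CHO cell line. Also added: ATP agonist challenge. Dosing: one dose, 5.6 µM nominal. Measured by: Fluo-8 fluorescence. Read-out: % inhibition. Benchmarks: ATP wells versus no-ATP DMSO wells. Repeats: no replicates.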
The depositor's hits bear a star; x = no result given.

SMILES | OX1R antag-1 | EP2 mod | OX1R antag-2 | EP2 antag | GPR7 antagonist | CHO parental Ca
CSc1nc(N)nc(C(C)C)n1 | 8 | -12 | -10 | 7 | 9 | 2
CC(C)(C)c1cc[n+](C2=C([O-])c3ccccc3C(=O)/C2=N\S(=O)(=O)c2cccs2)cc1 | 77* | -33 | -23 | 8 | 1 | -15
O=C(COc1ccccc1/C=C1\SC(=O)NC1=O)Nc1ccc(F)cc1 | 77* | -41 | -22 | 11 | 3 | -4
COc1cccc(C=Nc2ccc(N3CCOCC3)cc2)c1O | 4 | x | -32 | x | -15 | -14
CCc1nnc(NS(=O)(=O)c2ccc(Nc3ccc4nonc4c3[N+](=O)[O-])cc2)s1 | 49* | 2 | -20 | 3 | -9 | -8
COc1ccc(-c2nc(C3CCCCC3)no2)cc1OC | -4 | 23 | -4 | 10 | -2 | -2
Oc1[nH]c(=S)sc1C=C1N=c2ccccc2=N1 | 20 | -22 | 4 | 6 | -9 | 4
COC(=O)c1ccc(/C=C(\C#N)c2nc3ccccc3s2)cc1 | 8 | -9 | 56* | -1 | -4 | 49*
N#Cc1c(-c2ccc([N+](=O)[O-])cc2)nc2n(c1=O)CCS2 | 65* | x | -5 | x | -4 | -3
CCOC(=O)N1CCN(c2cc(NCCC(=O)O)c3c4c(onc24)-c2ccccc2C3=O)CC1 | 73* | 0 | -28 | x | -16 | -17
CCn1c(SCC(=O)NCc2ccc3c(c2)OCO3)nnc1-c1ccco1 | 24 | x | -21 | x | -12 | -6
COc1ccc(C2NC(=O)c3sc(=S)n(-c4ccccc4)c3N2)cc1 (stereo unspecified) | 14 | 7 | -13 | 5 | -4 | -11
C=CCOc1ccc(C2N3CC4(C)CN2CC(CCC)(C3)C4=O)cc1 (stereo unspecified) | 11 | 10 | -18 | 17 | -2 | -31
CCCCOc1ccc(N=Nc2ccc(N)nc2N)cn1 | 7 | -55 | 4 | 10 | 5 | 3
CN(C)C(=N)c1n[nH]nc1SCc1ccc(Cl)c(Cl)c1 | 11 | 32 | -8 | 7 | -14 | -8
O=C(NCC(=O)N1CCN(Cc2ccccc2)CC1)c1ccc(Cl)cc1 | 18 | x | -16 | x | -14 | -15
CCCCOc1ccc(/C(O)=C2/C(=O)C(=O)N(Cc3cccnc3)C2c2ccncc2)c(C)c1 (stereo unspecified) | -4 | 61* | -14 | 20 | -10 | -15
CC(=O)COC(=O)c1cc(-c2ccccc2)nc2ccc(Br)cc12 | x | 68* | x | 25 | x | x
Cn1c(N)c(C(=O)COC(=O)CSc2ccccc2)c(=O)n(C)c1=O | 5 | 9 | -3 | 4 | -6 | -4
CCN(CC)c1nc2cc(C)ccc2cc1/C=C(\C#N)C(N)=O | 5 | 63* | -37 | 6 | -15 | -19
CN(C)c1cccc(NC(=O)c2ccco2)c1 | 6 | -38 | -15 | 1 | -5 | -13
CN(C)c1ccc(N=Nc2ccccc2C(=O)OCC(=O)N2CCCCCC2)cc1 | 6 | -6 | -14 | 3 | -3 | 29*
C/C(=N/OCC(=O)NCCCCCCNC(=O)CO/N=C(/C)c1cccs1)c1cccs1 | 71* | -1 | -14 | 6 | 10 | -23
Cc1ccc(-c2noc(N=O)c2NO)cc1 | 3 | 12 | 7 | 6 | 4 | 16
Cc1ccc(NC(=O)CN(C)S(=O)(=O)c2cccc3cccnc23)cc1F | 22 | x | 4 | x | 3 | -27
SMILES | OX1R antag-1 | EP2 mod | OX1R antag-2 | EP2 antag | GPR7 antagonist | CHO parental Ca
O=c1[nH]c(=O)c2nnc(N/N=C\c3ccc(O)cc3)nc2[nH]1 | 62* | 22 | -14 | 8 | -1 | -8
O=C(Nc1nc2ccccc2s1)c1cc(-c2ccccc2)nn1-c1ccccc1 | 30 | 19 | 15 | 6 | -7 | 42*
O=C(COc1ccc(Nc2ccccc2)cc1)Nc1ccncc1 | 18 | x | 19 | x | x | 37*
CCOC(=O)N1CCC(NC(=O)c2cc(C(=O)NC3CCCC3)ccc2CO)CC1 | 3 | 3 | -2 | 12 | 3 | -1
COc1cccc(CNC(=O)c2ccccc2N)c1 | 9 | 14 | -10 | 14 | -1 | -19
COc1ccc(NC(=S)N=Nc2c(O)[nH]c3ccccc23)cc1 | 34 | -58 | 3 | 5 | -16 | -12
C#CCOCCOCCOCCNc1nc(N2CCN(C(=O)CCCCCCCCCCNC(=O)[C@@H](CCC(=O)O)n3cc(CCCCCN)nn3)CC2)nc(N2CCN(C(=O)CCCCCCCCCCNC(=O)[C@H](CCCCN)n3cc(C[C@@H](C)CC)nn3)CC2)n1 | -14 | x | -17 | x | x | -1
O=C1CN(Cc2cc(=O)oc3cc4c(cc23)CCC4)CCN1 | 5 | 3 | -4 | 8 | -12 | -3
Cc1ccn2cc(-c3cccc(NC(=O)c4cccs4)c3)nc2c1 | 75* | -91 | -15 | 9 | -7 | -20
Nc1nonc1N/N=C/c1c(O)ccc2ccccc12 | 72 | -89 | 50* | 19 | 11 | 24
O=C1OC(CN2CCOCC2)CN1N=Cc1ccc([N+](=O)[O-])o1 (stereo unspecified) | 60* | x | -2 | x | x | 0
O=C(NC1CCCC1)C(NS(=O)(=O)c1cccc2nsnc12)c1ccccc1 (stereo unspecified) | 53* | 9 | -28 | 9 | 6 | -22
Cc1ccc(Cl)cc1NC(=O)CN1C(=O)NC2(CCCCCC2)C1=O | 11 | x | -6 | x | x | -6
CN(Cc1ccccc1)S(=O)(=O)c1ccc(NS(=O)(=O)Cc2ccccc2)cc1 | 44* | -7 | 42* | 11 | 11 | 40*
S=C(NCc1ccccc1)NCc1ccc(CNC(=S)NCc2ccccc2)cc1 | 2 | -77 | 29 | 16 | 15 | 48*
Cc1ccccc1NC(=O)C1CCCN(S(=O)(=O)c2cccc3cccnc23)C1 (stereo unspecified) | 18 | 1 | -26 | 9 | -18 | -20
Cc1cccc(NC(=O)C2CCN(S(=O)(=O)c3cccc4nsnc34)CC2)n1 | 64 | -35 | -9 | x | -6 | 0
CC1=CC(=O)c2c(O)ccc(O)c2C1=O | 9 | -51 | -5 | 84* | 3 | 2
COc1ccc(/C(C#N)=C/c2ccccn2)cc1 | 10 | 10 | -69 | 7 | 7 | -20
O=C1OC2(c3ccccc31)c1cc(I)c(O)c(I)c1Oc1c2cc(I)c(O)c1I | 91* | x | 106* | x | x | 94*
Cc1ccc(-c2nc(N3CCOCC3)sc2C(=O)N2CCCCC2)cc1 | 18 | 20 | -9 | 9 | 25* | -31
COc1cccc(-c2cc(C(=O)Nc3cc(OC)c(OC)c(OC)c3)no2)c1 | 41* | -5 | -3 | 13 | -9 | -12
Cc1cc(C(=O)NCCc2ccc(Cl)cc2)c2ccccc2n1 | 50* | x | 16 | x | 5 | -15
Cn1c(CC(=O)Nc2cccc(Cl)c2Cl)nnc1SCC(=O)NC1=NCCS1 | 22 | x | 1 | x | 7 | 10
N#Cc1cc([N+](=O)[O-])ccc1N1CCN(c2ccccc2O)CC1 | 23 | -44 | -12 | 25 | 1 | 32*

Source: PubChem BioAssay (several laboratories)
